Measurements taken from paper PMC10788905 (Journal of Medicinal Chemistry, 2023).
Where a name gives a salt, the structure may show the parent alone. Each block holds one compound with its values, some of them ahead of it.

Legend:
[1] = test system: human ether-a-go-go-related gene (hERG) potassium channel; details: cited from earlier work
xenograft models = details: doses lower than 50 mg/kg (ip daily); cited from earlier work
breast cancer BT-474 = details: after 72 h treatment; cited from earlier work
[2] = test system: melanoma A375 cells expressing GFP-LC3; experiment: GFP-LC3 reporter autophagy assay; assay type: cell-based, human; details: 24 h treatment; for GFP-LC3-positive autophagosomes (fluorescent dots per cell): different concentrations
In short: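 A375 melanoma cells were stably transfected with EGFP-LC3B and G418-selected; the clone used was validated with 10 μM chloroquine. Cells on glass-bottom plates were exposed to varied compound concentrations for 24 h, fixed in 4% PFA and Hoechst 33342-stained. GFP-LC3 perinuclear dots per cell were counted by fluorescence microscopy, ten fields per dose, four independent replicates.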

several tumor cell lines = details: cited from earlier work
[3] = Liver microsomal stability, mouse and human, UDPGA; assay type: in vitro ADME; details: for m,h-LM % at 120 min / m,h-LM t1/2: mouse and human liver microsomes; for m,h-LM % at 120 min: UDPGA, compound remaining at 120 min; for half-life at 4.6 μM: mouse and human, liver microsomes with alamethicin, pH 7.5; for m,h-LM t1/2: UDPGA cofactor
In short: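 Phase II: compound from a 10 mM DMSO stock (4.6 μM final) was preincubated 15 min at 37 °C with mouse or human liver microsomes plus alamethicin in 0.1 M Tris-HCl pH 7.5, 10% DMSO. UDPGA, D-saccharic acid lactone and MgCl₂ were added and incubated 2 h at 37 °C. Samples at 0–120 min were quenched in cold MeCN with internal standard. No-cofactor matrix controls were run. Mean of ≥2 experiments, duplicates.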

Tolerability studies = assay type: in vivo, female CD1 mice; details: for reduction in body weight: after 8 days
In short: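 Female CD1 mice (8–9 weeks, 4-day acclimation), 3 per group, received ip compound in saline; controls got saline ip daily. Regimens: 138 μmol/kg daily or every other day; 69 μmol/kg daily or 3 days on/2 off, over an 8-day period. Behavior, body weight, food and water intake were recorded daily. Weight on the pre-treatment day was set to 100%.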

BT-474 cells = experiment: Apoptosis in BT-474; assay type: cell-based, human; details: BT-474, different concentrations, 24 h
In short: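 Poly-caspase activity detected with a live-cell red/green caspase apoptosis detection kit. Cleaved PARP measured by immunoblot in TBS-T with 5% BSA: primary antibody 1:2000, GAPDH loading control 1:100000, HRP-conjugated secondaries 1:10000.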

A375 xenografts = experiment: A375 subcutaneous xenograft model; assay type: in vivo, female NMRI-Foxn1nu mice
[4] = 30 mg/kg ip, 3/5 d schedule, day 15

Structure (SMILES): CCN(CC)CCCC(C)Nc1ccnc2cc(Cl)ccc12 (stereo not shown) [CQ, Chloroquine]
concentrations blocking hERG activity [1]: single-digit | efficacy in xenograft models (xenograft models): completely ineffective

Structure (SMILES): CN1CCN(Cc2cc(CNC3(c4ccccc4F)CCCC3)ccc2O)CC1 [Compound 1a, 4-[[[1-(2-fluorophenyl)cyclopentyl]amino]methyl]-2-[(4-methylpiperazin-1-yl)methyl]phenol]
IC50 (breast cancer BT-474): 30.1 µM

Structure (SMILES): CN1CCC(Cc2cccc(CNC3(c4ccc(F)cc4)CCCC3)c2)CC1 [Compound 1e]
GFP-LC3-positive autophagosomes (fluorescent dots per cell) [2]: dose-dependent accumulation | IC50 (breast cancer BT-474): 2.1 µM | in vitro anticancer activity, times higher than CQ (several tumor cell lines): up to 50 times | m,h-LM % at 120 min [3]: > 95% | half-life at 4.6 μM [3]: > 2 h

Structure (SMILES): COc1cc(F)ccc1C1(NCc2cccc(CC3CCN(C)CC3)c2)CCCC1 [Compound 5, 1-(4-Fluoro-2-methoxy-phenyl)-N-[[3-[(1-methyl-4-piperidyl)methyl]phenyl]methyl]cyclopentanamine Dihydrochloride]
m,h-LM % at 120 min [3]: > 95% | half-life at 4.6 μM [3]: > 2 h

Structure (SMILES): CN1CCC(Cc2cc(CNC3(c4ccc(F)cc4)CCCC3)ccc2F)CC1 [Compound 11, N-[[4-Fluoro-3-[(1-methyl-4-piperidyl)methyl]phenyl]methyl]-1-(4-fluorophenyl)cyclopentanamine Dihydrochloride]
half-life at 4.6 μM [3]: > 2 h

Structure (SMILES): CN1CCC(Cc2ccc(O)c(CNC3(c4ccc(F)cc4)CCCC3)c2)CC1 [Compound 15, 2-[[[1-(4-Fluorophenyl)cyclopentyl]amino]methyl]-4-[(1-methyl-4-piperidyl)methyl]phenol Dihydrochloride]
half-life at 4.6 μM [3]: > 2 h

Structure (SMILES): Fc1ccc(C2(NCc3ccc(F)c(CC4CCNCC4)c3)CCCC2)cc1 [Compound 24, 1-(4-Fluorophenyl)-N-[[4-fluoro-3-(4-piperidylmethyl)phenyl]methyl]cyclopentanamine Dihydrochloride]
increase in fluorescent dots compared with 1e ([2]; all the doses tested): significantly higher increase | GFP-LC3-positive autophagosomes (fluorescent dots per cell) [2]: dose-dependent accumulation | reduction in body weight (Tolerability studies; 69 μmol/kg (31 mg/kg) ip daily): ≤ 5% | tolerability (body weight, water and food intake) (Tolerability studies; 69 μmol/kg (31 mg/kg) ip, 3/5 d schedule, 15-day period): well tolerated | signs of arched backs and lethargy (Tolerability studies; 138 μmol/kg (62 mg/kg) ip daily): did not observe clear signs of arched backs and lethargy | animal body weight (Tolerability studies; 138 μmol/kg (62 mg/kg) ip daily, after 2 days of treatment): significantly reduced | reduction in body weight (Tolerability studies; 138 μmol/kg (62 mg/kg) ip every other day): ≤ 5% | caspase-activity and cleaved PARP protein levels (BT-474 cells): dose-dependent induction | tumor expression of REV-ERB target genes BMAL1 and PEPCK (A375 xenografts; 30 mg/kg ip for 2 days, tumors collected after 48 h, versus control): significantly higher expression | average tumor volume (excised tumors) (A375 xenografts; [4]): 307.7 mm^3 | average tumor weight (A375 xenografts; [4]): 0.365 g | effects on body weight (A375 xenografts; 30 mg/kg ip, 3/5 d schedule, mice bearing A375 xenografts): negligible effects | m,h-LM t1/2 [3]: > 2 h | half-life at 4.6 μM [3]: > 2 h

Structure (SMILES): Fc1ccc(C2(NCc3cc(CC4CCNCC4)ccc3F)CCCC2)cc1 [Compound 25, 1-(4-Fluorophenyl)-N-[[2-fluoro-5-(4-piperidylmethyl)phenyl]methyl]cyclopentanamine Dihydrochloride]
m,h-LM t1/2 [3]: > 2 h

Structure (SMILES): CCN(CCO)CCCC(C)Nc1ccnc2cc(Cl)ccc12 (stereo not shown) [HCQ, hydroxychloroquine]
concentrations blocking hERG activity [1]: single-digit

Further lines, results first:

m,h-LM % at 120 min [3]: > 95% | half-life at 4.6 μM [3]: > 2 h
Structure (SMILES): CN1CCC(Cc2cccc(CNC3(c4ccc(F)cc4O)CCCC3)c2)CC1 [Compound 6, 5-Fluoro-2-[1-[[3-[(1-methyl-4-piperidyl)methyl]phenyl]methylamino]cyclopentyl]phenol Dihydrochloride]

m,h-LM % at 120 min [3]: > 95% | half-life at 4.6 μM [3]: > 2 h
Structure (SMILES): CN1CCC(Cc2cccc(CNC3(c4ccc(F)c(F)c4)CCCC3)c2)CC1 [Compound 7, 1-(3,4-Difluorophenyl)-N-[[3-[(1-methyl-4-piperidyl)methyl]phenyl]methyl]cyclopentanamine;dihydrochloride]

m,h-LM % at 120 min [3]: > 95% | half-life at 4.6 μM [3]: > 2 h
Structure (SMILES): COc1cc(C2(NCc3cccc(CC4CCN(C)CC4)c3)CCCC2)ccc1F [Compound 9, 1-(4-Fluoro-3-methoxy-phenyl)-N-[[3-[(1-methyl-4-piperidyl)methyl]phenyl]methyl]cyclopentanamine Dihydrochloride]

m,h-LM % at 120 min [3]: > 95%
Structure (SMILES): CN1CCC(Cc2cccc(CNC3(c4ccc(F)c(O)c4)CCCC3)c2)CC1 [Compound 10, 2-Fluoro-5-[1-[[3-[(1-methyl-4-piperidyl)methyl]phenyl]methylamino]cyclopentyl]phenol Dihydrochloride]

half-life at 4.6 μM [3]: > 2 h
Structure (SMILES): CN1CCC(Cc2cc(CNC3(c4ccc(F)cc4)CCCC3)ccc2O)CC1 [Compound 12, 4-[[[1-(4-Fluorophenyl)cyclopentyl]amino]methyl]-2-[(1-methyl-4-piperidyl)methyl]phenol Dihydrochloride]

half-life at 4.6 μM [3]: > 2 h
Structure (SMILES): CN1CCC(Cc2ccc(F)c(CNC3(c4ccc(F)cc4)CCCC3)c2)CC1 [Compound 14, N-[[2-Fluoro-5-[(1-methyl-4-piperidyl)methyl]phenyl]methyl]-1-(4-fluorophenyl)cyclopentanamine Dihydrochloride]

half-life at 4.6 μM [3]: > 2 h
Structure (SMILES): CN1CCC(Cc2cc(CNC3(c4ccc(F)cc4)CCCC3)c(F)cc2F)CC1 [Compound 16, N-[[2,4-Difluoro-5-[(1-methyl-4-piperidyl)methyl]phenyl]methyl]-1-(4-fluorophenyl)cyclopentanamine Dihydrochloride]

half-life at 4.6 μM [3]: > 2 h
Structure (SMILES): CN1CC2(CC(Cc3cccc(CNC4(c5ccc(F)cc5)CCCC4)c3)C2)C1 [Compound 21, 1-(4-Fluorophenyl)-N-[[3-[(2-methyl-2-azaspiro[3.3]heptan-6-yl)methyl]phenyl]methyl]cyclopentanamine Dihydrochloride]

half-life at 4.6 μM [3]: > 2 h
Structure (SMILES): COc1cc(F)ccc1C1(NCc2ccc(F)c(CC3CCN(C)CC3)c2)CCCC1 [Compound 22, 1-(4-Fluoro-2-methoxy-phenyl)-N-[[4-fluoro-3-[(1-methyl-4-piperidyl)methyl]phenyl]methyl]cyclopentanamine Dihydrochloride]
